Sampled rows, rich in hits. Any-hit rate of the full collection: about 3.5%.
SIAE inh: inhibitors of human sialic acid acetylesterase SIAE | AID 1053197 | inhibition, % at 9.66 µM | 370,000 compounds, 0.69% hits | SIAE FP-Rh probe binding, fluorescence polarization | Q9HAT2;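 active = inhibition above a cutoff: mean of compounds within the control limits plus 3 SD of those, cut at about 17% in these data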;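 note: 0% = plate median of compound wells and 100% = probe without SIAE protein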
HTRA1 inhibitor: inhibitors of human serine peptidase HTRA1 | AID 504803 | Q92743 | 340,000 compounds, 0.5% hits | inhibition, % at 5.96 µM | recombinant HTRA1, FP-rhodamine activity-based probe, fluorescence polarization; in the data active = inhibition above about 36%;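 note: 0% = enzyme with DMSO and 100% = wells lacking enzyme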
rCAG binder: molecules binding r(CAG) RNA repeats; r(CAG) RNA repeat, TO-PRO-1 dye displacement fluorescence; inhibition, % at 3 µM; 370,000 compounds, 1.3% hits;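 active = inhibition above the plate cutoff, the mean of all test compounds on that plate plus 3 SD, cut at about 35% in these data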;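 note: 0% = DMSO alone and 100% = 100 µM mitoxantrone as full dye displacement; higher means more dye released from RNA so lower well fluorescence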
PRMT1 inh: inhibitors of human PRMT1 | inhibition, % at 2.79 µM | AID 652257 | 370,000 compounds, 1.3% hits | Q99873 | recombinant PRMT1, activity-based probe fluorescence polarization;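 active = inhibition above about 21% made by adding two undisclosed values, limit read from the data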
Target sequence (Q99873 whole entry, looked up): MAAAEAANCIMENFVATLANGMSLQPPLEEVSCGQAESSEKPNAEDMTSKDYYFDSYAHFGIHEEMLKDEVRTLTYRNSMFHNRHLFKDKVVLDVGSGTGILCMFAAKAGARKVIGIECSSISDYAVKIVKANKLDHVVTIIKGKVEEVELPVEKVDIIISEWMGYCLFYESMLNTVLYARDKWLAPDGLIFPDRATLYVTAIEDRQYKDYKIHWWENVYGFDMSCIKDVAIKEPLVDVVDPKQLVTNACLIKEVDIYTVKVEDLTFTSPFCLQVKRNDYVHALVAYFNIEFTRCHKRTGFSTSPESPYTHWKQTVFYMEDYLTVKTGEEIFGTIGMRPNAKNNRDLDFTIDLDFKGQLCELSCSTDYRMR
TCR-CD3 inh: blocks the human TCR-CD3 interaction | 360,000 compounds, 0.37% hits | TAMRA-labeled TCR probe fluorescence, biochemical | inhibition, % at 9.4 µM; in the data active = inhibition above about 19%;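 note: recombinant mutant TCR 2C K166C tagged with TAMRA read by polarization; 0% = receptor in buffer alone and 100% = receptor with positive control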
ABHD4 inh: inhibitors of mouse ABHD4. purified mABHD4, FP-Rh probe fluorescence polarization. 370,000 compounds, 0.54% hits. AID 720543. inhibition, % at 8.92 µM. Q8VD66;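 active = inhibition exceeding the mean over every tested compound plus 3 SD, cut at about 30% in these data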;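 note: 0% = plate median of compound wells and 100% = S159A mutant with DMSO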
Target sequence (Q8VD66 whole entry, looked up): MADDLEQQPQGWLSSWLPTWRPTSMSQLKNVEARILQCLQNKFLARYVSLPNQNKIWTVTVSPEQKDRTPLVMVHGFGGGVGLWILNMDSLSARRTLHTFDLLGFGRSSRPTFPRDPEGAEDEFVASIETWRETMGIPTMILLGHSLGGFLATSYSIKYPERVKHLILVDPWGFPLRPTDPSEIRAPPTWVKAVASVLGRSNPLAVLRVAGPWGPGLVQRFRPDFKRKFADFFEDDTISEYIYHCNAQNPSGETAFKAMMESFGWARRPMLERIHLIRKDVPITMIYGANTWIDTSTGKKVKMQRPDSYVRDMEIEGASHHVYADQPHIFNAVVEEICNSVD
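System: mouse ABHD4 enzyme, wild type / Medium: HEPES pH 7.0, NaCl, Pluronic buffer / Reagent: FP-Rh activity-based fluorescent probe / Control set: S159A mutant high control, sample median low control / Detection: fluorescence polarization with parallel and perpendicular emission, 525/598 nm / Schedule: 45 min + 60 min at 25 °C / Compound dosing: 8.92 µM, single dose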
rCAG bind conf: r(CAG) RNA repeat binding, confirmation | shares compounds with rCAG binder | TO-PRO-1 dye displacement fluorescence | inhibition, % at 3 µM | 4,300 compounds, 70% hits | AID 652065;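 active = inhibition above a per-plate cutoff, the mean inhibition of sample wells plus 3 SD, cut at about 35% in these data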;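 note: loss of TO-PRO-1 fluorescence as compound displaces dye from 1x1 AA loop RNA; 0% = DMSO only wells and 100% = 100 µM mitoxantrone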
DNA CAG counter: DNA CAG dye complex inhibition counter-screen; shares compounds with rCAG binder; AID 652068; 4,300 compounds, 94% hits; inhibition, % at 3 µM; d(CAG) DNA oligo TO-PRO-1 dye displacement, fluorescence;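 active = inhibition above its plate's cutoff, the mean test-well inhibition plus 3 SD, cut at about 4.8% in these data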;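 note: 0% = DNA dye mix with DMSO and 100% = 100 µM mitoxantrone; hits displace the dye from DNA and so lower well fluorescence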
An asterisk follows results filed as active.

How did O=C(O)Cn1cc(/C=c2/sc3nc4ccccc4n3c2=O)c2ccccc21 do in these assays?
SIAE inh: -12.7; HTRA1 inhibitor: -15.4; rCAG binder: 52.0*; PRMT1 inh: 1.6; TCR-CD3 inh: -0.5; ABHD4 inh: 7.3; rCAG bind conf: 90.0*; DNA CAG counter: 72.8*

How did Cc1ccc(-n2c(C)cc(/C=C3/C(=N)N4C(c5ccccc5)=CSC4=NC3=O)c2C)cc1 do in these assays?
SIAE inh: 2.6; HTRA1 inhibitor: 1.3; rCAG binder: 3.4; PRMT1 inh: -4.0; TCR-CD3 inh: 0.5; ABHD4 inh: -5.5

How did COc1ccc(C(=O)N2CCN(c3ccc(N4CCOCC4)nn3)CC2)cc1OC do in these assays?
SIAE inh: -0.4; HTRA1 inhibitor: 5.0; rCAG binder: -4.1; PRMT1 inh: 0.8; TCR-CD3 inh: -1.8; ABHD4 inh: -0.3

Results for O=C(NNC(=S)NC(=O)c1ccc(Br)cc1)c1cccc([N+](=O)[O-])c1 ?
SIAE inh: 12.7; HTRA1 inhibitor: 10.9; rCAG binder: 10.0; PRMT1 inh: -5.2; TCR-CD3 inh: 11.7; ABHD4 inh: -4.4

How did CC(c1ccccc1)N1C(=O)c2ccc(C(=O)Nc3ccc(Br)cc3C(=O)O)cc2C1=O (stereo unspecified) do in these assays?
SIAE inh: -10.7; HTRA1 inhibitor: -48.8; rCAG binder: 52.1*; PRMT1 inh: -0.5; TCR-CD3 inh: 4.8; ABHD4 inh: -20.9; rCAG bind conf: 80.5*; DNA CAG counter: 77.2*

What do the screens show for `COc1cc(/C=C2\C(=N)N3N=C(S(C)(=O)=O)SC3=NC2=O)cc(OC)c1OCCOc1cccc(C)c1`?
SIAE inh: -17.6; HTRA1 inhibitor: -23.0; rCAG binder: 50.7*; PRMT1 inh: 0.0; TCR-CD3 inh: 6.2; ABHD4 inh: 16.9; rCAG bind conf: 88.7*; DNA CAG counter: 68.6*

Results for c1ccc(COc2cccc(CNCc3cccnc3)c2)cc1 ?
SIAE inh: 2.2; HTRA1 inhibitor: -11.0; rCAG binder: -3.2; PRMT1 inh: -1.4; TCR-CD3 inh: 4.2; ABHD4 inh: 2.4

Results for COC(=O)c1sc2nc(-c3ccco3)ccc2c1N ?
SIAE inh: 10.0; HTRA1 inhibitor: 7.8; rCAG binder: 50.2*; PRMT1 inh: 55.3*; TCR-CD3 inh: 5.7; ABHD4 inh: 20.9; rCAG bind conf: 22.6; DNA CAG counter: 11.7*

Results for COP(=O)(O)[C@@H](CC(C)C)NC(=O)OCc1ccccc1 ?
SIAE inh: 3.8; rCAG binder: 1.1; PRMT1 inh: 1.5; ABHD4 inh: -0.3

What do the screens show for `O=C1c2ccccc2C(=O)N1c1ccccc1`?
SIAE inh: 6.1; HTRA1 inhibitor: -3.5; rCAG binder: -2.0; PRMT1 inh: 7.5; TCR-CD3 inh: -3.7; ABHD4 inh: 3.9

Results for O=C(Cn1nnc(-c2cc(C(F)(F)F)cc(C(F)(F)F)c2)n1)NNC(=S)Nc1ccc(Cl)cc1 ?
SIAE inh: 0.2; HTRA1 inhibitor: -0.1; rCAG binder: 66.0*; PRMT1 inh: 10.2; TCR-CD3 inh: -5.8; ABHD4 inh: 1.4; rCAG bind conf: 52.9*; DNA CAG counter: 20.9*

What do the screens show for `O=[N+]([O-])c1ccc(N/N=C/c2c[nH]c3ccccc23)cc1`?
SIAE inh: 7.6; HTRA1 inhibitor: 31.5; rCAG binder: 55.9*; PRMT1 inh: 14.9; TCR-CD3 inh: -17.1; ABHD4 inh: 10.5; rCAG bind conf: 26.5; DNA CAG counter: 19.5*

How did CCOC(=O)[C@]12CCCC=C1N(CCCOC)C(=O)[C@@H]2CC(=O)N1CCCC1 do in these assays?
SIAE inh: -3.1; rCAG binder: -2.5; PRMT1 inh: -2.1; ABHD4 inh: -2.8

What do the screens show for `CCCCCC[C@@H](CN(CCCC)S(C)(=O)=O)c1ccccc1`?
SIAE inh: -1.5; rCAG binder: 0.7; PRMT1 inh: 1.5; ABHD4 inh: -8.2

Results for O=C1N=c2ccccc2=C1c1sc(Nc2ccc(O)cc2)nc1O ?
SIAE inh: 15.4; HTRA1 inhibitor: 8.2; rCAG binder: 40.8*; PRMT1 inh: 2.1; TCR-CD3 inh: -1.8; ABHD4 inh: 6.2; rCAG bind conf: 25.9; DNA CAG counter: 17.8*

What do the screens show for `O=C(Nc1cc(Br)ccc1O)c1cc(-c2ccco2)on1`?
SIAE inh: -5.0; HTRA1 inhibitor: -5.7; rCAG binder: 42.5*; PRMT1 inh: 8.2; TCR-CD3 inh: -0.2; ABHD4 inh: -15.7; rCAG bind conf: 42.0*; DNA CAG counter: 19.1*

How did COC(=O)C1Sc2[nH]c(=O)sc2C(c2ccc(Cl)cc2)C1C(=O)OC (stereo unspecified) do in these assays?
SIAE inh: -1.4; HTRA1 inhibitor: -7.2; rCAG binder: 11.7; PRMT1 inh: 1.5; TCR-CD3 inh: -1.5; ABHD4 inh: 5.5

Results for Cc1ccc(S(=O)(=O)Oc2ccc(/C=C3\C(=N)N4N=C(S(C)(=O)=O)SC4=NC3=O)cc2)cc1 ?
SIAE inh: -31.5; HTRA1 inhibitor: -17.8; rCAG binder: 63.1*; PRMT1 inh: 3.4; TCR-CD3 inh: 6.8; ABHD4 inh: 1.6; rCAG bind conf: 88.2*; DNA CAG counter: 66.3*

Results for CC[C@@H]1/C(=C/c2ccccc2)N2C(=O)C[C@@H](c3ccccc3)N=C2N1Cc1ccc(OC)cc1OC ?
SIAE inh: -0.9; PRMT1 inh: 0.7; ABHD4 inh: 0.5

What do the screens show for `O=C(CN1C(=O)S/C(=C\c2cccs2)C1=O)Nc1ccc(O)c(C(=O)O)c1`?
SIAE inh: -4.6; HTRA1 inhibitor: -4.0; rCAG binder: 52.3*; PRMT1 inh: 8.9; TCR-CD3 inh: -5.2; ABHD4 inh: 2.2; rCAG bind conf: 37.4*; DNA CAG counter: 10.1*

What do the screens show for `S=c1[nH]c2ccc(Cl)cc2s1`?
SIAE inh: 5.9; HTRA1 inhibitor: -3.6; rCAG binder: 1.0; PRMT1 inh: 18.0; TCR-CD3 inh: -0.3; ABHD4 inh: 3.9

Results for COc1ccc(-c2cc(C(F)(F)F)c3c(n2)sc2c(O)cc(=O)[nH]c23)c(OC)c1 ?
SIAE inh: -2.3; HTRA1 inhibitor: -58.7; rCAG binder: 42.2*; PRMT1 inh: 5.9; TCR-CD3 inh: -11.5; ABHD4 inh: -26.4; rCAG bind conf: 41.7*; DNA CAG counter: 14.4*

How did C[C@H]1[C@@H](NC(=O)c2ccc(Cl)cc2)CC[C@@]23CCCN2C(=O)CCC[C@@H]13 do in these assays?
SIAE inh: 7.7; PRMT1 inh: 1.8; ABHD4 inh: 1.5

What do the screens show for `CCOC(=O)c1c(NC(=O)C2C3C=CC(C3)C2C(=O)O)sc2c1CC(C)CC2` (stereo unspecified)?
SIAE inh: -1.3; HTRA1 inhibitor: 1.2; rCAG binder: 48.3*; PRMT1 inh: 4.5; TCR-CD3 inh: -7.5; ABHD4 inh: 4.6; rCAG bind conf: 53.5*; DNA CAG counter: 14.4*

What do the screens show for `CC1CN(S(=O)(=O)c2ccc(NC(=O)c3cc(-c4ccccc4O)n[nH]3)cc2)CC(C)O1` (stereo unspecified)?
SIAE inh: -24.1; HTRA1 inhibitor: -43.1; rCAG binder: 37.0*; PRMT1 inh: 1.1; TCR-CD3 inh: 6.5; ABHD4 inh: -79.4; rCAG bind conf: 27.9; DNA CAG counter: 14.0*

Source: PubChem (The Scripps Research Institute Molecular Screening Center)
